These results are taken from ChEMBL document CHEMBL1154808, “Synthesis, characterization and biological activities of some new benzo[b]thiophene derivatives” (2010).

Common to all, as to assay type: functional
One experiment has as its system Pseudomonas aeruginosa. Description: Antibacterial activity against Pseudomonas aeruginosa after 16 to 18 hrs by serial dilution method. The gist of the method:
(§1)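 Compounds were dissolved in DMF and serially diluted. A standard drop of the prepared culture was added to each dilution, and tubes were incubated for 16–18 h at 37 °C. MIC was read as the highest dilution that stayed clear with no turbidity, determined separately for each organism. Candida albicans was tested by the same procedure.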

In the next experiment the test system is Escherichia coli. Briefly: Antibacterial activity against Escherichia coli after 16 to 18 hrs by serial dilution method. The essentials:
as §1

Another experiment deals with Staphylococcus aureus. Description: Antibacterial activity against Staphylococcus aureus after 16 to 18 hrs by serial dilution method. The essentials:
as §1

The next experiment deals with Candida albicans. Briefly: Antifungal activity against Candida albicans after 16 to 18 hrs by serial dilution method. The essentials: as §1
The next experiment concerns Bacillus subtilis. Briefly: Antibacterial activity against Bacillus subtilis after 16 to 18 hrs by serial dilution method. The gist of the method:
as §1

Values after ≈ are worked out from the molar mass of the structure shown.

Regarding `CC1=NN(C(=O)c2sc3ccccc3c2Cl)C(=O)/C1=N/Nc1ccc(Cl)cc1C`, the minimal inhibitory concentration (MIC) against Pseudomonas aeruginosa, against Escherichia coli, in the experiment on Staphylococcus aureus, in the experiment on Candida albicans and in the experiment with Bacillus subtilis was 6 µg/mL (≈ 13.5 µM) in each case.

As to `COc1ccc(-c2cc(-c3ccccc3)n(C(=O)c3sc4ccccc4c3Cl)n2)cc1`, the MIC in the experiment with Pseudomonas aeruginosa came to 6 µg/mL (≈ 13.5 µM); with Escherichia coli, 6 µg/mL (≈ 13.5 µM); against Staphylococcus aureus it was 6 µg/mL (≈ 13.5 µM); with Candida albicans it was 3 µg/mL (≈ 6.74 µM); against Bacillus subtilis, 6 µg/mL (≈ 13.5 µM).

`CC1=NN(C(=O)c2sc3ccccc3c2Cl)C(=O)/C1=N/Nc1cc(Cl)ccc1Cl`: the minimum inhibitory concentration (MIC) against Pseudomonas aeruginosa was 6 µg/mL (≈ 12.9 µM); in the experiment with Escherichia coli it was 6 µg/mL (≈ 12.9 µM); in the experiment with Staphylococcus aureus, 12.5 µg/mL (≈ 26.8 µM); against Candida albicans, 6 µg/mL (≈ 12.9 µM); with Bacillus subtilis it was 6 µg/mL (≈ 12.9 µM).

Take `O=C(c1sc2ccccc2c1Cl)n1nc(-c2ccc([N+](=O)[O-])s2)cc1-c1ccccc1`: the MIC in the experiment on Pseudomonas aeruginosa was 6 µg/mL (≈ 12.9 µM); against Escherichia coli it was 3 µg/mL (≈ 6.44 µM); in the experiment on Staphylococcus aureus, 3 µg/mL (≈ 6.44 µM); in the experiment with Candida albicans, 6 µg/mL (≈ 12.9 µM); in the experiment with Bacillus subtilis, 6 µg/mL (≈ 12.9 µM).

In the case of `Clc1ccccc1OCc1nnc(-c2sc3ccccc3c2Cl)o1`, the MIC against Pseudomonas aeruginosa, against Escherichia coli, against Staphylococcus aureus, in the experiment with Candida albicans and against Bacillus subtilis was 6 µg/mL (≈ 15.9 µM) throughout.

In the case of `CC1=NN(C(=O)c2sc3ccccc3c2Cl)C(=O)/C1=N/Nc1ccccc1`, the minimum inhibitory concentration (MIC) against Pseudomonas aeruginosa, against Escherichia coli, with Staphylococcus aureus, in the experiment with Candida albicans and in the experiment on Bacillus subtilis was 6 µg/mL (≈ 15.1 µM) in each case.

For `Clc1ccccc1OCc1nnc2sc(-c3sc4ccccc4c3Cl)nn12`, the minimal inhibitory concentration (MIC) with Pseudomonas aeruginosa, in the experiment with Escherichia coli, with Staphylococcus aureus, in the experiment on Candida albicans and in the experiment with Bacillus subtilis was 6 µg/mL (≈ 13.8 µM) each time.

Turning to `O=C(c1sc2ccccc2c1Cl)n1nc(-c2ccc([N+](=O)[O-])s2)cc1-c1ccc(Cl)cc1`, the minimal inhibitory concentration (MIC) is 6 µg/mL (≈ 12 µM) against Pseudomonas aeruginosa; 6 µg/mL (≈ 12 µM) in the experiment on Escherichia coli; 3 µg/mL (≈ 6 µM) with Staphylococcus aureus; 3 µg/mL (≈ 6 µM) in the experiment with Candida albicans; 6 µg/mL (≈ 12 µM) with Bacillus subtilis.

Regarding `OC(Cn1cncn1)(Cn1cncn1)c1ccc(F)cc1F` [FLUCONAZOLE], inhibition of growth with Candida albicans (MIC) required 6 µg/mL (≈ 19.6 µM).

Consider `Cc1ccc(OCc2nnc3sc(-c4sc5ccccc5c4Cl)nn23)cc1`, for which the MIC against Pseudomonas aeruginosa, with Escherichia coli, with Staphylococcus aureus, in the experiment on Candida albicans and in the experiment on Bacillus subtilis was 6 µg/mL (≈ 14.5 µM) in each case.

In the case of `CC1=NN(C(=O)c2sc3ccccc3c2Cl)C(=O)/C1=N/Nc1ccc(C)cc1[N+](=O)[O-]`, the minimum inhibitory concentration (MIC) against Pseudomonas aeruginosa, against Escherichia coli, in the experiment with Staphylococcus aureus, against Candida albicans and against Bacillus subtilis was 6 µg/mL (≈ 13.2 µM) throughout.

For the compound `Clc1ccc(OCc2nnc(-c3sc4ccccc4c3Cl)o2)c(Cl)c1`, the MIC against Pseudomonas aeruginosa, against Escherichia coli, in the experiment on Staphylococcus aureus, in the experiment on Candida albicans and in the experiment on Bacillus subtilis was 6 µg/mL (≈ 14.6 µM) each time.

For the compound `NC(=O)N/N=C/c1ccc([N+](=O)[O-])o1` [NITROFURAZONE], the MIC against Pseudomonas aeruginosa is 12.5 µg/mL (≈ 63.1 µM); in the experiment with Escherichia coli, 6 µg/mL (≈ 30.3 µM); in the experiment on Staphylococcus aureus, 12.5 µg/mL (≈ 63.1 µM); in the experiment with Bacillus subtilis, 12.5 µg/mL (≈ 63.1 µM).

For the compound `COc1ccc(-c2cc(-c3ccc(Cl)cc3)n(C(=O)c3sc4ccccc4c3Cl)n2)cc1`, the MIC against Pseudomonas aeruginosa, with Escherichia coli, against Staphylococcus aureus, with Candida albicans and in the experiment on Bacillus subtilis was 6 µg/mL (≈ 12.5 µM) throughout.
